Series [1] concerns the target T1, Cyclin-dependent kinase 4 (Homo sapiens, UniProt P11802). The series can be described thus: Inhibition of CDK4-mediated retinoblastoma protein phosphorylation by dose-response curve analysis. Put shortly:
(§1)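 Kinase assay read as Rb phosphorylation by cyclin D1-CDK4 or cyclin E-CDK2. IC50 is the concentration (μg/mL) giving 50% inhibition of Rb phosphorylation, read from the dose-response curve. Values are means of at least two determinations.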

Series [2] has as its target Cyclin-dependent kinase 2 (Homo sapiens, UniProt P24941). The series can be described thus: Inhibition of CDK2-mediated retinoblastoma protein phosphorylation by dose-response curve analysis. Put shortly: as §1
Another series deals with PC-6. Briefly: Antiproliferative activity against human PC6 cells by dose-response curve analysis. It is filed as functional, cell-based. A digest of the protocol:
(§2)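 Cell growth inhibition measured from dose-response curves at ten concentrations. IC50 is the concentration giving 50% growth inhibition, read from these curves.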

Series [3] deals with HCT-116. The series can be described thus: Antiproliferative activity against human HCT116 cells by dose-response curve analysis. Format: functional, cell-based. A digest of the protocol: as §2
A further series concerns WiDr. Briefly: Antiproliferative activity against human WiDr cells by MTT assay. Format: functional, cell-based. A digest of the protocol: as §2
In another series the test system is DLD-1. The series can be described thus: Antiproliferative activity against human DLD1 cells by MTT assay. Format: functional, cell-based. A digest of the protocol:
as §2

For series [4], the system named is HCT-116. Briefly: Antiproliferative activity against docetaxal-resistant human HCT116 cells by MTT assay. It is filed as functional, cell-based. A digest of the protocol:
as §2

In series [5] the test system is HCT-116. Briefly: Antiproliferative activity against SN2-3-resistant human HCT116 cells by MTT assay. It is filed as functional, cell-based. Put shortly:
as §2

The subject of a further series is MKN-28. Briefly: Antiproliferative activity against human MKN28 cells by MTT assay. It is filed as functional, cell-based. Put shortly:
as §2

The subject of the next series is MDA-MB-231. The series can be described thus: Antiproliferative activity against human MDA-MB-231 cells by MTT assay. It is filed as functional, cell-based. Put shortly:
as §2

For the next series, the system named is MDA-MB-468. The series can be described thus: Antiproliferative activity against human MDA-MB-468 cells by MTT assay. Format: functional, cell-based. A digest of the protocol: as §2
The nature of series [6]: Antiproliferative activity against mouse B16-BL6 cells by MTT assay. It is filed as functional, cell-based. A digest of the protocol:
as §2

In the next series the test system is P388. Briefly: Antiproliferative activity against mouse P388 cells by MTT assay. It is filed as functional, cell-based. A digest of the protocol: as §2
For series [7], the system named is HCT-116. The series can be described thus: Cell cycle arrest in human HCT116 cells assessed as accumulation at G1 phase at 500 ng/mL after 16 hrs by FACS analysis. It is filed as functional. Put shortly:
(§3)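 HCT116 cells exposed to test compound at various concentrations for 16 hr, then collected. DNA content measured by flow cytometry to assign G1, S and G2/M fractions.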

Series [8] deals with HCT-116. Briefly: Cell cycle arrest in human HCT116 cells assessed as decrease in accumulation at S phase at 500 ng/mL after 16 hrs by FACS analysis. Format: functional, cell-based. Put shortly: as §3
Series [9] relates to HCT-116. Briefly: Cell cycle arrest in human HCT116 cells assessed as decrease in accumulation at G2/M phase at 500 ng/mL after 16 hrs by FACS analysis. It is filed as functional, cell-based. A digest of the protocol: as §3
The test system of series [10] is HCT-116. Briefly: Antitumor activity against human HCT116 cells xenografted in nude mouse assessed as maximum inhibition of […] growth at 200 mg/kg, iv qd for 4 days. It is filed as functional. Conditions: HCT-116, 96 h. A digest of the protocol:
(§4)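 HCT116 solid tumours in mice. Hydrochloride salt dissolved in 40% Captisol, dosed 200 mg/kg once daily for 4 days (qdx4), i.v. or p.o. Read-outs: maximum inhibition rate of tumour volume, maximum body weight loss, and toxic deaths out of 5 mice.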

The subject of series [11] is HCT-116. Briefly: Antitumor activity against human HCT116 cells xenografted in nude mouse assessed as maximum inhibition of […] growth at 200 mg/kg, po qd for 4 days. It is filed as functional. The note with it: HCT-116, 96 h. A digest of the protocol:
as §4

Series [12] relates to Mus musculus. Briefly: Toxicity in nude mouse xenografted with human HCT116 cells assessed as maximum body weight loss at 200 mg/kg, iv qd for 4 days. Also on record: dose 200 mg/kg, route intravenous. Conditions: in vivo, 96 h. It is filed as organism-based, HCT-116. A digest of the protocol: as §4
Series [13] relates to Mus musculus. Briefly: Toxicity in nude mouse xenografted with human HCT116 cells assessed as maximum body weight loss at 200 mg/kg, po qd for 4 days. It is filed as organism-based, HCT-116. Details: dose 200 mg/kg, route oral. Conditions: in vivo, 96 h. Put shortly:
as §4

In series [14] the test system is Mus musculus. Briefly: Toxicity in nude mouse xenografted with human HCT116 cells assessed as death at 200 mg/kg, iv qd for 4 days. Format: organism-based, HCT-116. Also on record: dose 200 mg/kg, route intravenous. Conditions: in vivo, 96 h. A digest of the protocol: (§5)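 Mice bearing HCT116 colon solid tumours (n=5 per group) dosed as the hydrochloride salt dissolved in 40% Captisol at 200 mg/kg once daily for 4 days (qdx4), i.v. or p.o. Toxicity recorded as the number of mice dead from toxicity over the number used, with maximum body-weight loss also noted.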

Series [15] concerns Mus musculus. The series can be described thus: Toxicity in nude mouse xenografted with human HCT116 cells assessed as death at 200 mg/kg, po qd for 4 days. Format: organism-based, HCT-116. Details: dose 200 mg/kg, route oral. Conditions: in vivo, 96 h. Put shortly: as §5
Series [16] can be described thus: Solubility in 40% captisol. Format: physicochemical.
Series [17] concerns the target T1, Cyclin-dependent kinase 4. Briefly: Inhibition of CDK4-mediated retinoblastoma protein phosphorylation up to 20 ug/mL by dose-response curve analysis.
Series [18] can be described thus: Aqueous solubility in water. Format: physicochemical.
The subject of series [19] is HCT-116. Briefly: Cell cycle arrest in human HCT116 cells assessed as increase in accumulation at G1 phase after 16 hrs by FACS analysis. Format: functional, cell-based. Put shortly: as §3
Series [20] addresses T1, Cyclin-dependent kinase 4. Briefly: Inhibition of CDK4-mediated retinoblastoma protein phosphorylation up to 20 ug/mL by dose-response curve analysis. Put shortly:
as §1

pIC50: −log10 of the molar value. Converted amounts (≈) assume the structure as drawn. The source made the active and inactive calls. No cut-off for these calls is given here.

Regarding `CCc1cc2c(N/N=C\c3cccs3)nc(-c3ccccc3)nc2s1`, the negative-log IC50 (pIC50) in series [1] and in [2] was less than 4.26 in each case.

In the case of `CCc1cc2c(N/N=C\c3cccs3)nc(C)nc2s1`, the negative-log IC50 (pIC50) in series [1] and in [2] was less than 4.18 throughout.

Turning to `CC(C)c1cc2c(N/N=C\c3ccccc3)ncnc2s1`, the pIC50 in [1] is 5.80; in series [2], 5.53. Moreover, the IC50 in the series on PC-6 amounted to 0.651 µg/mL (≈ 2.2 µM).

As for `CC(C)(C)c1cc2c(N/N=C\c3ccccn3)ncnc2s1`, the negative-log IC50 (pIC50) was 5.54 in [1] and 5.05 in series [2]. In addition, the half-inhibitory concentration (IC50) in the series on HCT-116 [3] was found to be 0.014 µg/mL (≈ 0.045 µM); with PC-6, 0.009 µg/mL (≈ 0.0289 µM); in the series with WiDr, 0.019 µg/mL (≈ 0.061 µM); with DLD-1, 0.037 µg/mL (≈ 0.119 µM); with HCT-116 [4], 0.007 µg/mL (≈ 0.0225 µM); in the series with HCT-116 [5] it was 0.005 µg/mL (≈ 0.0161 µM). Further, the half-inhibitory concentration (IC50) worked out at 0.049 µg/mL (≈ 0.157 µM) with MKN-28; 0.019 µg/mL (≈ 0.061 µM) in the series with MDA-MB-231; 0.008 µg/mL (≈ 0.0257 µM) in the series on MDA-MB-468; 0.045 µg/mL (≈ 0.145 µM) in series [6]; 0.006 µg/mL (≈ 0.0193 µM) in the series on P388. The Activity in the series with HCT-116 [7] is on record as 64%; with Mus musculus [12], 22.6%; in the series on Mus musculus [13], 4.6%; in the series with Mus musculus [14] it was “Non-toxic”; with Mus musculus [15], “Non-toxic”. The result in the series with HCT-116 [8] and with HCT-116 [9] was Active. The inhibition in vivo at 200 mg/kg with HCT-116 [10] was 67.9%; with HCT-116 [11], 54.1%. For the same compound, in series [16], the solubility result is “Soluble”.

For `C(=N/Nc1ncnc2sc(Cc3ccccc3)cc12)/c1cccs1`, the figures for the negative-log IC50 (pIC50) in [1] and in series [2] were less than 4.24 and 4.73, respectively. For the same compound, in series [17], the result was inactive.

As for `Cc1cc2c(N/N=C\c3cccs3)ncnc2s1`, the negative logarithm of the IC50 (pIC50) in series [1] is 5.16; in series [2] it was 5.21.

With `CC(C)c1cc2c(N/N=C\c3cccnc3)ncnc2s1`, the values for the negative-log IC50 (pIC50) in [1] and in [2] were 5.73 and 5.63, respectively. The IC50 with PC-6 worked out at 0.889 µg/mL (≈ 2.99 µM).

For `CC(C)c1cc2c(N/N=C\c3ccccn3)ncnc2s1`, the negative-log IC50 (pIC50) in series [1] was 5.53; in series [2], 4.98. Also, the IC50 in the series on HCT-116 [3] turned out to be 0.01 µg/mL (≈ 0.0336 µM); in the series with PC-6, 0.003 µg/mL (≈ 0.0101 µM).

For `CN(C)Cc1cccc(/C=N\Nc2ncnc3sc(C(C)(C)C)cc23)n1`, the pIC50 was 6.82 in series [1] and 5.42 in [2]. The solubility in series [18] came to 44 µg/mL (≈ 119 µM). For the same compound, the IC50 in the series on HCT-116 [3] amounted to 0.429 µg/mL (≈ 1.16 µM); in the series with PC-6, 0.381 µg/mL (≈ 1.03 µM); in the series on WiDr, 0.889 µg/mL (≈ 2.41 µM); in the series with DLD-1 it was 0.506 µg/mL (≈ 1.37 µM); in the series on HCT-116 [4] it was 0.973 µg/mL (≈ 2.64 µM); with HCT-116 [5], 0.755 µg/mL (≈ 2.05 µM). In addition, the 50% inhibitory concentration (IC50) was found to be 1.39 µg/mL (≈ 3.77 µM) in the series on MKN-28; 0.919 µg/mL (≈ 2.49 µM) in the series with MDA-MB-231; 0.315 µg/mL (≈ 0.855 µM) in the series on MDA-MB-468; 1.09 µg/mL (≈ 2.96 µM) in [6]; 0.37 µg/mL (≈ 1 µM) in the series with P388. In addition, the Activity entry in the series on HCT-116 [19] was “Dose-dependent effect”.

As to `Cc1ccc(/C=N\Nc2ncnc3sc(C(C)(C)C)cc23)nc1`, the pIC50 in series [1] is 5.57; in [2], 4.43. Further, the IC50 in the series with HCT-116 [3] was 0.02 µg/mL (≈ 0.0615 µM); in the series with PC-6, 0.009 µg/mL (≈ 0.0277 µM).

With `CC(C)c1cc2c(N/N=C\c3ccco3)ncnc2s1`, the pIC50 was 5.87 in series [1] and 5.72 in series [2]. The same compound came in with an IC50 in the series with PC-6 of 3.78 µg/mL (≈ 13.2 µM).

Turning to `C(=N/Nc1ncnc2sc3c(c12)CCCC3)/c1cccs1`, the negative-log IC50 (pIC50) in series [1] and in series [2] was less than 4.20 in each case.

For the compound `CC(C)c1cc2c(-n3ccc(-c4cccs4)n3)ncnc2s1`, the pIC50 in series [1] and in series [2] was less than 4.21 throughout. In addition, in [20], the outcome was inactive.

In the case of `CC(C)(C)c1cc2c(N/N=C\c3cccc(CO)n3)ncnc2s1`, the negative logarithm of the IC50 (pIC50) in [1] was 5.99; in [2] it was 5.21. Also, the IC50 was 0.039 µg/mL (≈ 0.114 µM) in the series with HCT-116 [3] and 0.034 µg/mL (≈ 0.0996 µM) in the series on PC-6.

For the origin of these results see ChEMBL document CHEMBL1149082, “Discovery of novel thieno[2,3-d]pyrimidin-4-yl hydrazone-based inhibitors of Cyclin D1-CDK4: synthesis, biological evaluation, and structure-activity relationships” (Bioorg Med Chem Lett, 2009).
